Measured values gathered from unrelated publications.
Protocols differ between the studies behind these lines.
Target: Serine/threonine-protein kinase BRSK1 (BRSK1, Homo sapiens, UniProt Q8TDC3)
One construct used (Q8TDC3 1-778): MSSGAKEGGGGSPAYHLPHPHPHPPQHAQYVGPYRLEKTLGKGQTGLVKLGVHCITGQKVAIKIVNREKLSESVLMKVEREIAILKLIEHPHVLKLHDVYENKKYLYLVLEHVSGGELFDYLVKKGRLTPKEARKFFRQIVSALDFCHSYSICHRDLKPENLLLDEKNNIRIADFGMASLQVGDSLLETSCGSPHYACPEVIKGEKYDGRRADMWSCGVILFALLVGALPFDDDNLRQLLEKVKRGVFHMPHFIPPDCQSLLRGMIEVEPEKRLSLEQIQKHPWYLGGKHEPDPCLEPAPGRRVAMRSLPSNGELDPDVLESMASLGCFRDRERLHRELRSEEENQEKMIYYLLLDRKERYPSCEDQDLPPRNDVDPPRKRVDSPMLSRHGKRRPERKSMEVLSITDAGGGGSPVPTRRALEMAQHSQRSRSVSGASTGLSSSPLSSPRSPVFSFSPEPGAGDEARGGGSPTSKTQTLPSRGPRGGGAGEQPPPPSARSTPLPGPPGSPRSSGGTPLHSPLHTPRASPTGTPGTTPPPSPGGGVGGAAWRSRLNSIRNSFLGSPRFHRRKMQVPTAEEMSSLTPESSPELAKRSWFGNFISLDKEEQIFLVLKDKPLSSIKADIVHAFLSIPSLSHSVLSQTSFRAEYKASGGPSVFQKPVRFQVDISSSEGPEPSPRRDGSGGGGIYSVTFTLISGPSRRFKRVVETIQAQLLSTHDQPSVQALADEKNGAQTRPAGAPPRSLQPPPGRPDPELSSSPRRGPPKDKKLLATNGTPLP

Structure (SMILES) | assay | conditions | quantity | value
Cc1nn(C)cc1-c1nc2c(N3CCN(Cc4ccc(Cl)cc4)CC3)c(Cl)cnc2[nH]1 | binding, competition with immobilised ligand | 1 µM | remaining binding | 100%
Cn1cc(-c2cc(F)cc(N3CCn4c(cc5c4CCCC5)C3=O)c2CO)cc(Nc2ccc(N3CCN(C4COC4)CC3)cn2)c1=O | enzyme activity, inhibitor | 0.1 µM | inhibition | 12%
N#CC1(c2ccccn2)CCN(Cc2cc(C(=O)O)c(=O)n3ccccc23)CC1 | cell-free assay, competition with immobilised ligand | 1 µM | remaining binding | 100%
Nc1ncc(-c2nc(N3CCOCC3)nc(N3CCOCC3)n2)c(C(F)F)n1 | binding, competition with immobilised ligand | 10 µM | remaining binding | 91%
CC(C)(C)c1cc(C=C(C#N)C#N)cc(Br)c1O | enzyme activity, inhibitor | 0.5 µM | remaining activity | 94%
Cn1cc(-c2cccc(N3CCc4c(sc5c4CC(C)(C)C5)C3=O)c2CO)cc(Nc2ccncn2)c1=O | enzyme activity, inhibitor | 1 µM | inhibition | 3%
COc1ncccc1-c1cnn2ccc(N3CCN(C(=O)OC(C)C)CC3)nc12 | binding, competition with immobilised ligand | 1 µM | remaining binding | 93%
Cn1cncc1[C@@](O)(COc1ccc(C#N)cc1-c1ccc(OC(F)(F)F)cc1)c1ccc(C#N)cc1 | cell-free assay, competition with immobilised ligand | 1 µM | remaining binding | 86%
O=c1[nH]c2ccccc2n1C1CCN(Cc2ccc(-c3[nH]c4cc5ncnc5cc4nc3-c3ccccc3)cc2)CC1 | cell-free assay | 0.5 µM | remaining signal | 98.3%
